Source: ChEMBL document CHEMBL1123952, “(Phosphinyloxy)acyl amino acid inhibitors of angiotensin converting enzyme (ACE). 1. Discovery of (S)-1-[6-amino-2-[[hydroxy(4-phenylbutyl)phosphinyl]oxy]-1-oxohexyl]-L -proline a novel orally active inhibitor of ACE” (J Med Chem, 1988)

Key:
[1] = biological target: T1, Angiotensin-converting enzyme (Oryctolagus cuniculus, UniProt P12822); assay: In vitro inhibition of angiotensin I converting enzyme in rabbit lung with hippuryl-histidyl-leucine as substrate; assay type: tissue-based; conditions: read-out: I50
T1 sequence (P12822 whole entry): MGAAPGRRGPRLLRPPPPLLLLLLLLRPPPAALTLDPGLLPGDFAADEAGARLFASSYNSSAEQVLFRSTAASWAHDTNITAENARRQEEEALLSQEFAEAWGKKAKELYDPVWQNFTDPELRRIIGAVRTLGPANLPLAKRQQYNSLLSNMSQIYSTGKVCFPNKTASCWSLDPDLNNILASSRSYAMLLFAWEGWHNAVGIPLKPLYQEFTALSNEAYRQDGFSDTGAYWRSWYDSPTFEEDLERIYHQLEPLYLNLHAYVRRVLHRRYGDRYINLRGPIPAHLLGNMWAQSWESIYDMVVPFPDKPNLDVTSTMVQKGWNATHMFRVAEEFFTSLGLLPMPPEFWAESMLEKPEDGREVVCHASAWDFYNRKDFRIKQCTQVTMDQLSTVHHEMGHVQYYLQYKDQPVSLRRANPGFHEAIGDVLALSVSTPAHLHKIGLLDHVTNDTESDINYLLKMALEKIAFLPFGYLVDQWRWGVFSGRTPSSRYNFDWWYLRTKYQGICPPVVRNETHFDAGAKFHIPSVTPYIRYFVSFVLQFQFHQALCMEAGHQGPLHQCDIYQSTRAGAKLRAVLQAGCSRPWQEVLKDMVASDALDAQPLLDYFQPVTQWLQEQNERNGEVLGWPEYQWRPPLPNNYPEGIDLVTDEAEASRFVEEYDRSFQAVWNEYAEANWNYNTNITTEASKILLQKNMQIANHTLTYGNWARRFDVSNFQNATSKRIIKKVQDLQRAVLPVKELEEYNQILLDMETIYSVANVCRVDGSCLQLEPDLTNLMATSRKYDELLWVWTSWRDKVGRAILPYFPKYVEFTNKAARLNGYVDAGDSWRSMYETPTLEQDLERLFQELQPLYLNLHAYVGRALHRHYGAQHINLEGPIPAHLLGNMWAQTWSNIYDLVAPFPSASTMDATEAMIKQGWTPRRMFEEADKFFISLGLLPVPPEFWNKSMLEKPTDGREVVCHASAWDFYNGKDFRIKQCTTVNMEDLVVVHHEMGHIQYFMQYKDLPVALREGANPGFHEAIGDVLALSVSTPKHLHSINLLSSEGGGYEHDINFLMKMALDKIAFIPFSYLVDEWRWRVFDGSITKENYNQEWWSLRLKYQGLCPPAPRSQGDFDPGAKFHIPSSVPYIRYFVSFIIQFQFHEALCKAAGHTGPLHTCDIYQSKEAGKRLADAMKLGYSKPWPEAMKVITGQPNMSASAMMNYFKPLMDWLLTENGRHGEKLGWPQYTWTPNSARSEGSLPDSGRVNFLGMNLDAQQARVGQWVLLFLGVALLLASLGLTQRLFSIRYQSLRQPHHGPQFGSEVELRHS
In short: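 Rabbit lung ACE with synthetic substrate hippurylhistidylleucine; the liberated hippuric acid was quantitated spectrophotometrically. Conditions follow the authors' earlier method.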

Rattus norvegicus [2] = assay: In vivo inhibition of angiotensin I induced pressor effect after iv administration in rats; assay type: functional
In short: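 Conscious, unrestrained male Sprague-Dawley rats (225-275 g) with aortic and vena caval catheters, recovered at least 2 weeks. […] Compound was given iv in water or 5% NaHCO3 and responses followed up to 70 min. Maximum inhibition was averaged over four rats per dose; ED50 was interpolated from the maximum-inhibition vs dose plot.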

Rattus norvegicus [3] = assay: In vivo inhibition angiotensin I induced pressor effect after po administration of 5 umol/kg in rats; assay type: functional
In short: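 Normotensive catheterized male Sprague-Dawley rats (225-275 g), conscious and unrestrained. Compound was given orally at 5.0 µmol/kg in water, 5% NaHCO3 or 1% agar suspension. Angiotensin I (310 ng/kg iv) pressor responses were compared with pre-dose responses for up to 280 min. Maximum percent inhibition is the mean of four animals.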

Rattus norvegicus [4] = assay: In vivo inhibition of angiotensin I induced pressor effect after po administration in rats; assay type: functional
In short: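 Oral dosing of conscious catheterized male Sprague-Dawley rats (225-275 g) in water, 5% NaHCO3 or 1% agar suspension. Angiotensin I (310 ng/kg iv) pressor responses were followed up to 280 min against pre-dose values, with four rats per dose. ED50 was interpolated from a plot of maximum inhibition vs dose.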

| SMILES | IC50 [1] | ED50 (Rattus norvegicus [2]) | inhibition in vivo at 5 µmol/kg (Rattus norvegicus [3]) | ED50 (Rattus norvegicus [4]) |
| --- | --- | --- | --- | --- |
| CCCCCCCCCP(=O)(O)O[C@@H](CCCCN)C(=O)N1CCC[C@H]1C(=O)O | 0.031 µM | 0.13 µmol/kg | 23% | – |
| CC(C)CCCP(=O)(O)O[C@@H](CCCCN)C(=O)N1CCC[C@H]1C(=O)O | 0.15 µM | 0.095 µmol/kg | 69% | – |
| CC(=O)NCCCC[C@H](OP(=O)(O)CCCCc1ccccc1)C(=O)N1CCC[C@H]1C(=O)O | 0.18 µM | < 1.4 µmol/kg | – | – |
| NCCCC[C@H](OP(=O)(O)CCCCC1CCCCC1)C(=O)N1CCC[C@H]1C(=O)O | 0.055 µM | 0.18 µmol/kg | 68% | 2.3 µmol/kg |
| C[C@H](N[C@@H](CCc1ccccc1)C(=O)O)C(=O)N1CCC[C@H]1C(=O)O [ENALAPRILAT ANHYDROUS] | – | 0.033 µmol/kg | – | 5.13 µmol/kg |
| CCOC(=O)[C@H](CCc1ccccc1)N[C@@H](C)C(=O)N1CCC[C@H]1C(=O)O | – | – | – | 0.46 µmol/kg |
| CCCCCC(C)P(=O)(O)O[C@@H](CCCCN)C(=O)N1CCC[C@H]1C(=O)O (stereo partly specified) | 0.061 µM | 0.13 µmol/kg | 29% | – |
| CCCC[C@H](OP(=O)(O)CCCCc1ccccc1)C(=O)N1CCC[C@H]1C(=O)O | 0.18 µM | > 1.4 µmol/kg | – | – |

Further molecules by falling IC50 [1], results first:

| IC50 [1] | SMILES | ED50 (Rattus norvegicus [2]) | inhibition in vivo at 5 µmol/kg (Rattus norvegicus [3]) | ED50 (Rattus norvegicus [4]) |
| --- | --- | --- | --- | --- |
| 3.8 µM | CC(C)C[C@H](OP(=O)(O)CCCCc1ccccc1)C(=O)N1CCC[C@H]1C(=O)O | – | – | – |
| 0.19 µM | NCCCC[C@H](OP(=O)(O)CCCc1ccccc1)C(=O)N1CCC[C@H]1C(=O)O | 0.069 µmol/kg | 67% | 2.62 µmol/kg |
| 0.11 µM | NCCCCC[C@H](OP(=O)(O)CCCCc1ccccc1)C(=O)N1CCC[C@H]1C(=O)O | > 1.5 µmol/kg | – | – |
| 0.095 µM | CCCCCCCCCCP(=O)(O)O[C@@H](CCCCN)C(=O)N1CCC[C@H]1C(=O)O | 0.17 µmol/kg | 2% | – |
| 0.094 µM | NCCCC[C@H](OP(=O)(O)CCCCc1cccnc1)C(=O)N1CCC[C@H]1C(=O)O | 0.19 µmol/kg | 56% | – |
| 0.059 µM | C[C@H](OP(=O)(O)CCCCc1ccccc1)C(=O)N1CCC[C@H]1C(=O)O | 0.75 µmol/kg | – | > 25 µmol/kg |
| 0.024 µM | CCCCCCP(=O)(O)O[C@@H](CCCCN)C(=O)N1CCC[C@H]1C(=O)O | 0.036 µmol/kg | 82% | 0.94 µmol/kg |
| 0.014 µM | NCCCC[C@H](OP(=O)(O)CCCCCc1ccccc1)C(=O)N1CCC[C@H]1C(=O)O | 0.067 µmol/kg | 65% | – |
| 0.012 µM | C[C@H](NP(=O)(O)CCCCc1ccccc1)C(=O)N1CCC[C@H]1C(=O)O | 0.05 µmol/kg | – | 25 µmol/kg |
